Data taken from ChEMBL document CHEMBL1157562, “Piperazinyl glutamate pyridines as potent orally bioavailable P2Y12 antagonists for inhibition of platelet aggregation” (J Med Chem, 2010).

Legend:
[1] = Antiplatelet aggregation activity against adenosine diphosphate-induced human platelet rich plasma assessed as inhibition of platelet aggregation by turbidimetric method; type: functional; conditions: Homo sapiens, Platelet, Plasma
In short: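 Human PRP, prepared by two-step centrifugation and adjusted to 330 000 platelets/μL with PPP. Compound was preincubated 5 min at 37 °C in 0.5% DMSO, then 20 μM ADP was added. OD626 was read kinetically for 15 min at 37 °C with mixing between reads.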

P2Y purinoceptor 12 = P2Y purinoceptor 12 (Homo sapiens, UniProt Q9H244); assay: Displacement of [33P]ADP from human recombinant P2Y12 receptor expressed in CHO cells; type: cell-based
Chain of P2Y purinoceptor 12 (Q9H244 whole entry): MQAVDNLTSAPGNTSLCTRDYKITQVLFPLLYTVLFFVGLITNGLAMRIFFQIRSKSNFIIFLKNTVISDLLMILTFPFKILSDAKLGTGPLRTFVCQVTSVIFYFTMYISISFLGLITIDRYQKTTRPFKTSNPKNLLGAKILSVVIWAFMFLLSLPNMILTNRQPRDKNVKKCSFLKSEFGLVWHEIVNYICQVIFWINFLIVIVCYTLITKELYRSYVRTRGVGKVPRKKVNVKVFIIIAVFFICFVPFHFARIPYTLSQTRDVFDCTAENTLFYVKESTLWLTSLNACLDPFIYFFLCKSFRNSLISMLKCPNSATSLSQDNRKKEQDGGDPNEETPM
In short: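 Washed membranes from CHO cells expressing synthetic human P2Y12, incubated 1 h at room temperature with 0.2 nM 33P-MeSADP in 50 mM Tris/100 mM NaCl/1 mM EDTA. Compound was tested as a 7-point 3-fold series in triplicate. Nonspecific binding was defined with 300 nM 2-MeSADP, followed by filtration.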

SMILES | IC50 [1] | Ki (P2Y purinoceptor 12)
CCCCCNC(=S)N1CCN(C(=O)[C@H](CCC(=O)O)NC(=O)c2cccc(-c3ccccc3)n2)CC1 | 42 µM | 0.006 µM
CCOC(=O)N1CCN(C(=O)[C@H](CCC(=O)O)NC(=O)c2cc(-c3ccccc3)cc(-c3ccccc3)c2)CC1 | > 100 µM | 0.373 µM
CCCCNC(=O)N1CCN(C(=O)[C@H](CCC(=O)O)NC(=O)c2cccc(-c3ccccc3)n2)CC1 | > 100 µM | 0.613 µM
COC(=O)N1CCN(C(=O)[C@H](CCC(=O)O)NC(=O)c2cccc(-c3ccccc3)n2)CC1 | > 100 µM | 
CCCCCCN1CCN(C(=O)[C@H](CCC(=O)O)NC(=O)c2cccc(-c3ccccc3)n2)CC1 | > 100 µM | > 2.71 µM
CCCCCCCCOC(=O)N1CCN(C(=O)[C@H](CCC(=O)O)NC(=O)c2cccc(-c3ccccc3)n2)CC1 | > 100 µM | 
O=C(O)CC[C@H](NC(=O)c1cccc(-c2ccccc2)n1)C(=O)N1CCN(C(=O)OCCCC(F)(F)F)CC1 | 70 µM | 0.018 µM
CCOC(=O)N1CCN(C(=O)[C@H](CCC(=O)O)NC(=O)c2cc(-c3ccccc3)nc(-c3ccccc3)c2)CC1 | > 50 µM | 0.484 µM
CCCCCOC(=O)N1CCN(C(=O)[C@H](CCC(=O)O)NC(=O)c2cc(NC(=O)CN3CCOCC3)cc(-c3ccccc3)n2)CC1 | > 10 µM | 0.003 µM
CCCCCCNC(=O)N1CCN(C(=O)[C@H](CCC(=O)O)NC(=O)c2cccc(-c3ccccc3)n2)CC1 | > 100 µM | 0.054 µM
CCCC(=O)N1CCN(C(=O)[C@H](CCC(=O)O)NC(=O)c2cccc(-c3ccccc3)n2)CC1 | > 100 µM | 3.1 µM
CCS(=O)(=O)N1CCN(C(=O)[C@H](CCC(=O)O)NC(=O)c2cccc(-c3ccccc3)n2)CC1 | > 100 µM | > 3.59 µM
CCCCCOC(=O)N1CCN(C(=O)[C@H](CCC(=O)O)NC(=O)c2cc(CC3CCCCC3)cc(-c3ccccc3)n2)CC1 | > 10 µM | 0.0086 µM
Cc1cccc(N2CCN(C(=O)[C@H](CCC(=O)O)NC(=O)c3cccc(-c4ccccc4)c3)CC2)c1 | > 100 µM | 1.31 µM
CC(C)C(=O)N1CCN(C(=O)[C@H](CCC(=O)O)NC(=O)c2cccc(-c3ccccc3)n2)CC1 | > 100 µM | > 3.59 µM
CCCCCOC(=O)N1CCN(C(=O)[C@H](CCC(=O)O)NC(=O)c2cc(CCCCCO)cc(-c3ccccc3)n2)CC1 | > 10 µM | 0.0028 µM
CCCCCOC(=O)N1CCN(C(=O)[C@H](CCC(=O)O)NC(=O)c2cc(NC(=O)OCCOC)cc(-c3ccccc3)n2)CC1 | > 10 µM | 0.0014 µM
Cc1cccc(N2CCN(C(=O)[C@H](CCC(=O)O)NC(=O)c3cc(-c4ccccc4)cc(-c4ccccc4)n3)CC2)c1 | > 100 µM | 0.15 µM
CCNC(=O)N1CCN(C(=O)[C@H](CCC(=O)O)NC(=O)c2cccc(-c3ccccc3)n2)CC1 | 80 µM | 0.288 µM

SMILES | IC50 [1] | Ki (P2Y purinoceptor 12)
CCCS(=O)(=O)N1CCN(C(=O)[C@H](CCC(=O)O)NC(=O)c2cccc(-c3ccccc3)n2)CC1 | > 100 µM | > 3.59 µM
CCOC(=O)N1CCN(C(=O)[C@H](CCC(=O)O)NC(=O)c2cccc(-c3ccccc3)c2)CC1 | > 100 µM | 3.64 µM
COCCOC(=O)N1CCN(C(=O)[C@H](CCC(=O)O)NC(=O)c2cccc(-c3ccccc3)n2)CC1 | > 100 µM | 0.492 µM
Cc1cccc(N2CCN(C(=O)[C@H](CCC(=O)O)NC(=O)c3cc(-c4ccccc4)ccn3)CC2)c1 | > 100 µM | > 5.7 µM
O=C(O)CC[C@H](NC(=O)c1cccc(-c2ccccc2)n1)C(=O)N1CCN(C(=O)OCC2CCC2)CC1 | > 100 µM | 0.028 µM
CCCCCCOC(=O)N1CCN(C(=O)[C@H](CCC(=O)O)NC(=O)c2cccc(-c3ccccc3)n2)CC1 | 19 µM | 
CCOC(=O)N1CCN(C(=O)[C@H](CCC(=O)O)NC(=O)c2cc(-c3ccccc3)cc(-c3ccccc3)n2)CC1 | 76 µM | 0.015 µM
CCOC(=O)N1CCN(C(=O)[C@H](CCC(=O)O)NC(=O)c2nccc(-c3ccccc3)n2)CC1 | 74 µM | 1.19 µM
CCCOC(=O)N1CCN(C(=O)[C@H](CCC(=O)O)NC(=O)c2cccc(-c3ccccc3)n2)CC1 | 62 µM | 
Cc1cccc(N2CCN(C(=O)[C@H](CCC(=O)O)NC(=O)c3cc(-c4ccccc4)cc(-c4ccccc4)c3)CC2)c1 | > 100 µM | 1.43 µM
CCCCC(=O)N1CCN(C(=O)[C@H](CCC(=O)O)NC(=O)c2cccc(-c3ccccc3)n2)CC1 | > 100 µM | 1.43 µM
CCCNC(=S)N1CCN(C(=O)[C@H](CCC(=O)O)NC(=O)c2cccc(-c3ccccc3)n2)CC1 | 81 µM | 0.042 µM
CCCCCOC(=O)N1CCN(C(=O)[C@H](CCC(=O)O)NC(=O)c2cc(NC(=O)CNC)cc(-c3ccccc3)n2)CC1 | > 10 µM | 0.0057 µM
CCCCCNC(=O)N1CCN(C(=O)[C@H](CCC(=O)O)NC(=O)c2cccc(-c3ccccc3)n2)CC1 | > 100 µM | 0.055 µM
CC(C)(C)CCOC(=O)N1CCN(C(=O)[C@H](CCC(=O)O)NC(=O)c2cccc(-c3ccccc3)n2)CC1 | > 100 µM | 0.042 µM
CCNC(=S)N1CCN(C(=O)[C@H](CCC(=O)O)NC(=O)c2cccc(-c3ccccc3)n2)CC1 | 39 µM | 0.009 µM
COCC(=O)N1CCN(C(=O)[C@H](CCC(=O)O)NC(=O)c2cccc(-c3ccccc3)n2)CC1 | > 100 µM | > 3.59 µM
CC(=O)N1CCN(C(=O)[C@H](CCC(=O)O)NC(=O)c2cccc(-c3ccccc3)n2)CC1 | > 100 µM | > 3.59 µM
CCCCCCCOC(=O)N1CCN(C(=O)[C@H](CCC(=O)O)NC(=O)c2cccc(-c3ccccc3)n2)CC1 | 56 µM | 

SMILES | IC50 [1] | Ki (P2Y purinoceptor 12)
CCCCCOC(=O)N1CCN(C(=O)[C@H](CCC(=O)O)NC(=O)c2cc(NC(C)=O)cc(-c3ccccc3)n2)CC1 | > 10 µM | 0.0062 µM
O=C(O)CC[C@H](NC(=O)c1cccc(-c2ccccc2)n1)C(=O)N1CCN(C(=O)OC2CCCCC2)CC1 | > 100 µM | 0.044 µM
CCCCCS(=O)(=O)N1CCN(C(=O)[C@H](CCC(=O)O)NC(=O)c2cccc(-c3ccccc3)n2)CC1 | > 100 µM | > 3.59 µM
CCCCCOC(=O)N1CCN(C(=O)[C@H](CCC(=O)O)NC(=O)c2cccc(-c3ccccc3)n2)CC1 | 15 µM | 
CCCCCOC(=O)N1CCN(C(=O)[C@H](CCC(=O)O)NC(=O)c2cc(N(C)CCOC)cc(-c3ccccc3)n2)CC1 | > 100 µM | 0.0021 µM
O=C(O)CC[C@H](NC(=O)c1cccc(-c2ccccc2)n1)C(=O)N1CCN(C(=O)OCC2CCCC2)CC1 | 82 µM | 0.046 µM
CCOC(=O)N1CCN(C(=O)[C@H](CCC(=O)O)NC(=O)c2cc(N(C)C)cc(-c3ccccc3)n2)CC1 | > 100 µM | 0.045 µM
CCCNC(=O)N1CCN(C(=O)[C@H](CCC(=O)O)NC(=O)c2cccc(-c3ccccc3)n2)CC1 | > 100 µM | 0.277 µM
CCCCS(=O)(=O)N1CCN(C(=O)[C@H](CCC(=O)O)NC(=O)c2cccc(-c3ccccc3)n2)CC1 | > 100 µM | > 3.59 µM
CCC(=O)N1CCN(C(=O)[C@H](CCC(=O)O)NC(=O)c2cccc(-c3ccccc3)n2)CC1 | > 100 µM | > 3.59 µM
O=C(O)CC[C@H](NC(=O)c1cccc(-c2ccccc2)n1)C(=O)N1CCN(C(=O)Nc2ccccc2)CC1 | > 100 µM | 0.842 µM
CC(C)CN1CCN(C(=O)[C@H](CCC(=O)O)NC(=O)c2cccc(-c3ccccc3)n2)CC1 | > 100 µM | > 3.8 µM
CCOC(=O)N1CCN(C(=O)CNC(=O)c2cccc(-c3ccccc3)n2)CC1 | > 100 µM | 1.61 µM
CCOC(=O)N1CCN(C(=O)[C@H](CCC(=O)O)NC(=O)c2cc(-c3ccccc3)nc(-c3ccccc3)n2)CC1 | > 100 µM | 0.356 µM
CCCCCOC(=O)N1CCN(C(=O)[C@H](CCC(=O)O)NC(=O)c2cc(NC(=O)N3CCCCC3)cc(-c3ccccc3)n2)CC1 | > 10 µM | 0.0058 µM
O=C(O)CC[C@H](NC(=O)c1cccc(-c2ccccc2)n1)C(=O)N1CCN(C(=O)c2ccccc2)CC1 | > 100 µM | 1.88 µM
Cc1cccc(N2CCN(C(=O)[C@H](CCC(=O)O)NC(=O)c3cccc(-c4ccccc4)n3)CC2)c1 | > 100 µM | 
CCCCOC(=O)N1CCN(C(=O)[C@H](CCC(=O)O)NC(=O)c2cccc(-c3ccccc3)n2)CC1 | 28 µM | 
